From ChEMBL document CHEMBL1138325, “Design, synthesis, in vitro, and in vivo characterization of phenylpiperazines and pyridinylpiperazines as potent and selective antagonists of the melanocortin-4 receptor” (J Med Chem, 2007)
Active and inactive are the calls of the source. No cut-off for these calls is given here.

Legend:
Melanocortin receptor 3 [1] = target: Melanocortin receptor 3 (Homo sapiens, UniProt P41968); experiment: Displacement of [125I]NDPMSH from human MC3R expressed in HEK293 cells; format: cell-based
Sequence of Melanocortin receptor 3 (Homo sapiens, UniProt P41968) (P41968 whole entry): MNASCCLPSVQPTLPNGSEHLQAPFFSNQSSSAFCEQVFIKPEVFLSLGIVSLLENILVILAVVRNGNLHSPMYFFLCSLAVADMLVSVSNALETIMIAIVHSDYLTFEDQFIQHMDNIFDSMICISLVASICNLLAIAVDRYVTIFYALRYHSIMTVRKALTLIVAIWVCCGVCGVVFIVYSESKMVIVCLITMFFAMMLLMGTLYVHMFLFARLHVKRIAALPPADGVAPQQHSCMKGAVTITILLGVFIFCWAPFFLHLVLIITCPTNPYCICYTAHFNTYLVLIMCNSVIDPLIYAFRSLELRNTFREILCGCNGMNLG

Melanocortin receptor 5 = Melanocortin receptor 5 (Homo sapiens, UniProt P33032); experiment: Displacement of [125I]NDPMSH from human MC5R expressed in HEK293 cells; format: cell-based
Sequence of Melanocortin receptor 5 (P33032 whole entry): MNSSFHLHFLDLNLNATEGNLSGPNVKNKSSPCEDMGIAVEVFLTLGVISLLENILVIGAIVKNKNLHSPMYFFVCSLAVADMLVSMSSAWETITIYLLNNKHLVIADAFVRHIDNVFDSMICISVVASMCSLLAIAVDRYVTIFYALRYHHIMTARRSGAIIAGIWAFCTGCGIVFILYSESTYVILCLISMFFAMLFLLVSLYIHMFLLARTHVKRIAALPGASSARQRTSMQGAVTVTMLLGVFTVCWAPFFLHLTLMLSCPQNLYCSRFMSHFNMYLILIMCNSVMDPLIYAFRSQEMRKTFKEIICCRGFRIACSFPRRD

Melanocortin receptor 4 [2] = target: Melanocortin receptor 4 (Homo sapiens, UniProt P32245); experiment: Antagonist activity at human MC4R expressed in HEK293 cells assessed as inhibition of alpha-MSH-stimulated cAMP production; format: functional, cell-based
Sequence of Melanocortin receptor 4 (Homo sapiens, UniProt P32245) (P32245 whole entry): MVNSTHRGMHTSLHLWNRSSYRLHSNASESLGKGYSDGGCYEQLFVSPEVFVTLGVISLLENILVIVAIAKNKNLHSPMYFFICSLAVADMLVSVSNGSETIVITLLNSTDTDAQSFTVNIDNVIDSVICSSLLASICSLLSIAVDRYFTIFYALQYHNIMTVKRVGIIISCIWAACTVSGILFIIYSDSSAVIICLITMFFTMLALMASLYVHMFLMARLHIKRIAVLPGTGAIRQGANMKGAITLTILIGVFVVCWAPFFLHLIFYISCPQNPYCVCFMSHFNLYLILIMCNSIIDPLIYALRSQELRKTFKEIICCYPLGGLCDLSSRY

[3] = target: Melanocyte-stimulating hormone receptor (Homo sapiens, UniProt Q01726); experiment: Displacement of [125I]NDPMSH from human MC1R expressed in HEK293 cells at 10 uM; format: cell-based
Sequence of Melanocyte-stimulating hormone receptor (Q01726 whole entry, looked up): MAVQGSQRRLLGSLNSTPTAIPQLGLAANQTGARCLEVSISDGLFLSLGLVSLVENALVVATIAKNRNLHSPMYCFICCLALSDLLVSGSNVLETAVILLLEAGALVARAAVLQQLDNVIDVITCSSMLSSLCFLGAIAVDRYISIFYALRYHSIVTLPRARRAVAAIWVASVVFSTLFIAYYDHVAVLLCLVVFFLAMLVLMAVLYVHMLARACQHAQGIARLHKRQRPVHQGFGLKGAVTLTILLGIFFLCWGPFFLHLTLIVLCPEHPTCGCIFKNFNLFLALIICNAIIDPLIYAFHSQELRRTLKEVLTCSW

[4] = Half life in CD1 mouse at 5 mg/kg, iv; format: ADME, organism-based; set-up: dose 5 mg/kg, route intravenous; settings: in vivo
Summary of the method: (§1)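 CD-1 mice, three animals, dosed i.v. at 5 mg/kg and by oral gavage at 10 mg/kg. Plasma CL, Vd, t1/2, Cmax, Tmax, oral AUC and F% were derived. Brain concentrations and brain/plasma ratios at 1 and 4 h were taken from the i.v. dosing.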

[5] = Drug level in CD1 mouse brain at 5 mg/kg, iv after 1 hr; format: ADME, organism-based; set-up: dose 5 mg/kg, route intravenous; settings: read-out: Drug uptake; summary of the method: as §1
[6] = Ratio of drug level in brain to plasma in CD1 mouse at 5 mg/kg, iv after 1 hr; format: ADME, organism-based; set-up: dose 5 mg/kg, route intravenous; settings: brain and plasma, read-out: BPR
[7] = Tmax in CD1 mouse at 10 mg/kg, po; format: ADME, organism-based; set-up: dose 10 mg/kg, route oral; settings: in vivo
Summary of the method: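 CD-1 mice, three animals per route; single i.v. dose at 5 mg/kg and oral gavage at 10 mg/kg. Plasma PK parameters derived; brain concentrations and brain/plasma ratios taken from the i.v. dosing at 1 and 4 h.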

[8] = Cmax in CD1 mouse at 10 mg/kg, po after 6 hrs; format: ADME, organism-based; set-up: dose 10 mg/kg, route oral; settings: in vivo; summary of the method: as §1
[9] = Drug level in CD1 mouse brain at 5 mg/kg, iv after 4 hrs; format: ADME, organism-based; set-up: dose 5 mg/kg, route intravenous; settings: read-out: Drug uptake; summary of the method: as §1
[10] = Ratio of drug level in brain to plasma in CD1 mouse at 5 mg/kg, iv after 4 hrs; format: ADME, organism-based; set-up: dose 5 mg/kg, route intravenous; settings: brain and plasma, read-out: BPR
[11] = Volume of distribution in Sprague-Dawley rat at 5 mg/kg, iv and 10 mg/kg, po; format: ADME, organism-based; settings: in vivo
Summary of the method: (§2)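 Sprague–Dawley rats, three animals per route; i.v. dose 5 mg/kg and oral 10 mg/kg. Brain concentrations and brain/plasma ratios taken from the oral dosing at 1 and 4 h post-dose.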

[12] = Half life in Sprague-Dawley rat at 5 mg/kg, iv and 10 mg/kg, po; format: ADME, organism-based; settings: in vivo
[13] = Tmax in Sprague-Dawley rat at 5 mg/kg, iv and 10 mg/kg, po; format: ADME, organism-based; settings: in vivo; summary of the method: as §2
[14] = Cmax in Sprague-Dawley rat at 10 mg/kg, po; format: ADME, organism-based; set-up: dose 10 mg/kg, route oral; settings: in vivo
[15] = AUC in Sprague-Dawley rat at 10 mg/kg, po; format: ADME, organism-based; set-up: dose 10 mg/kg, route oral; settings: plasma
[16] = Oral bioavailability in Sprague-Dawley rat at 10 mg/kg, po; format: ADME, organism-based; settings: in vivo; summary of the method: as §2
[17] = Drug level in Sprague-Dawley rat brain at 10 mg/kg, po after 1 hr; format: ADME, organism-based; set-up: dose 10 mg/kg, route oral; settings: read-out: Drug uptake
[18] = Ratio of drug level in brain to plasma in Sprague-Dawley rat at 10 mg/kg, po after 4 hrs; format: ADME, organism-based; set-up: dose 10 mg/kg, route oral; settings: brain and plasma, read-out: BPR; summary of the method: as §2
[19] = Half life in dog at 5 mg/kg, iv; format: ADME, organism-based, Canis lupus familiaris; set-up: dose 5 mg/kg, route intravenous; settings: in vivo
[20] = AUC in dog at 5 mg/kg, iv; format: ADME, organism-based, Canis lupus familiaris; set-up: dose 5 mg/kg, route intravenous; settings: plasma
[21] = Clearance in monkey at 5 mg/kg, iv; format: ADME, organism-based, Macaca mulatta; set-up: dose 5 mg/kg, route intravenous; settings: rhesus monkey, in vivo
[22] = Volume of distribution in monkey at 5 mg/kg, iv; format: ADME, organism-based, Macaca mulatta; set-up: dose 5 mg/kg, route intravenous; settings: rhesus monkey, in vivo
Mus musculus [23] = experiment: Increase in food intake in Lewis lung carcinoma bearing C57BL/6J mouse at 9 mg/kg, ip bid after 4 days; format: functional, organism-based; set-up: dose 9 mg/kg
Summary of the method: (§3)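 Male C57BL/6J mice inoculated with Lewis lung carcinoma cells. From day 11 after inoculation, mice were dosed i.p. twice daily at 3 or 9 mg/kg for 4 days and compared with vehicle-treated tumor-bearing controls. Food intake and body weight were recorded; lean body mass was measured by DEXA.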

[24] = Cmax in monkey at 10 mg/kg, po; format: ADME, organism-based, Macaca mulatta; set-up: dose 10 mg/kg, route oral; settings: rhesus monkey, in vivo
[25] = Tmax in monkey at 10 mg/kg, po; format: ADME, organism-based, Macaca mulatta; set-up: dose 10 mg/kg, route oral; settings: rhesus monkey, in vivo
[26] = AUC in monkey at 10 mg/kg, po; format: ADME, organism-based, Macaca mulatta; set-up: dose 10 mg/kg, route oral; settings: rhesus monkey, plasma
[27] = Bioavailability in monkey at 10 mg/kg, po; format: ADME, organism-based, Macaca mulatta; settings: rhesus monkey, in vivo
Mus musculus [28] = experiment: Increase in body weight in Lewis lung carcinoma bearing C57BL/6J mouse at 9 mg/kg, ip bid after 4 days; format: functional, organism-based; set-up: dose 9 mg/kg; summary of the method: as §3
Mus musculus [29] = experiment: Increase in lean body mass in Lewis lung carcinoma bearing C57BL/6J mouse at 3 mg/kg, ip bid after 4 days; format: functional; settings: route intraperitoneal; summary of the method: as §3
Mus musculus [30] = experiment: Increase in lean body mass in Lewis lung carcinoma bearing C57BL/6J mouse at 9 mg/kg, ip bid after 4 days; format: functional; settings: route intraperitoneal; summary of the method: as §3
Melanocortin receptor 4 [31] = target: Melanocortin receptor 4 (Mus musculus, UniProt P56450); experiment: Binding affinity to mouse MC4R
Sequence of Melanocortin receptor 4 (Mus musculus, UniProt P56450) (P56450 whole entry): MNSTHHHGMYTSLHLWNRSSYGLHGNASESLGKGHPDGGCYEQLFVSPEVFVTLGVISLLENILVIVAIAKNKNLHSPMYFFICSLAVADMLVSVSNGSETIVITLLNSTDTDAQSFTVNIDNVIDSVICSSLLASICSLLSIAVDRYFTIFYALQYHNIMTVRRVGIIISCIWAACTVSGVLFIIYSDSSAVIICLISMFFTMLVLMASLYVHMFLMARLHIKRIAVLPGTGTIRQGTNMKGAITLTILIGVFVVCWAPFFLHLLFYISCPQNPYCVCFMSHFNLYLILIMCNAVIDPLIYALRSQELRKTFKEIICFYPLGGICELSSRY

Melanocortin receptor 3 [32] = target: Melanocortin receptor 3 (Mus musculus, UniProt P33033); experiment: Binding affinity to mouse MC3R
Sequence of Melanocortin receptor 3 (Mus musculus, UniProt P33033) (P33033 whole entry): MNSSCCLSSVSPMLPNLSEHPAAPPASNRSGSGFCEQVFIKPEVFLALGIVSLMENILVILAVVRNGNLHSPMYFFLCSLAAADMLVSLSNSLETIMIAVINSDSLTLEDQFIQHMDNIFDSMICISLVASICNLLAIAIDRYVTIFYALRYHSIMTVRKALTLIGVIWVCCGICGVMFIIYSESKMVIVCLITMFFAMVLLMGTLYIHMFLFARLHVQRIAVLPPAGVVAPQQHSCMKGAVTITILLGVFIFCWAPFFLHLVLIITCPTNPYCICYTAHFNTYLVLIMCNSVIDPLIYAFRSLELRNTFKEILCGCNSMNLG

[33] = Cmax in CD1 mouse at 10 mg/kg, ip; format: ADME, organism-based; set-up: dose 10 mg/kg, route intraperitoneal; settings: in vivo
Summary of the method: (§4)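 CD-1 mice, single intraperitoneal dose of 10 mg/kg, n = 3. Plasma concentration followed over time, giving Cmax, Tmax and AUC.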

[34] = AUC in CD1 mouse at 10 mg/kg, ip; format: ADME, organism-based; set-up: dose 10 mg/kg, route intraperitoneal; settings: plasma; summary of the method: as §4
[35] = Plasma concentration in CD1 mouse at 10 mg/kg, ip after 8 hrs; format: ADME, organism-based; set-up: dose 10 mg/kg, route intraperitoneal
[36] = Ratio of drug level in brain to plasma in CD1 mouse at 10 mg/kg, ip; format: ADME, organism-based; set-up: dose 10 mg/kg, route intraperitoneal; settings: read-out: BPR
Cytochrome P450 1A2 = target: T1, Cytochrome P450 1A2 (Homo sapiens, UniProt P05177); experiment: Inhibition of CYP1A2; format: ADME
T1 sequence (P05177 whole entry): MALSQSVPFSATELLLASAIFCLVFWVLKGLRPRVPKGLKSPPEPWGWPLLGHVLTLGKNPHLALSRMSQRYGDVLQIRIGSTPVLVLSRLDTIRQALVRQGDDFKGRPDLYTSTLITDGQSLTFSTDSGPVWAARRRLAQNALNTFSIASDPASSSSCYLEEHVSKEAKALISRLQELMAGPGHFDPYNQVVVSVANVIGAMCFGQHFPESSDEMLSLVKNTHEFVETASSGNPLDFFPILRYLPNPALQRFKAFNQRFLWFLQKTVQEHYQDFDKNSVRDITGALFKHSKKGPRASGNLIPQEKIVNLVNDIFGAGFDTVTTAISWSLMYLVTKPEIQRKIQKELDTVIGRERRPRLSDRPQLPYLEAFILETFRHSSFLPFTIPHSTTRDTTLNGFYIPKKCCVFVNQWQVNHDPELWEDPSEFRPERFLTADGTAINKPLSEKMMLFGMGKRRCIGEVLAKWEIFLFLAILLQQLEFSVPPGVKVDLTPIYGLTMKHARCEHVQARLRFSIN

Cytochrome P450 3A4 = Cytochrome P450 3A4 (Homo sapiens, UniProt P08684); experiment: Inhibition of CYP3A4; format: ADME
Sequence of Cytochrome P450 3A4 (P08684 whole entry): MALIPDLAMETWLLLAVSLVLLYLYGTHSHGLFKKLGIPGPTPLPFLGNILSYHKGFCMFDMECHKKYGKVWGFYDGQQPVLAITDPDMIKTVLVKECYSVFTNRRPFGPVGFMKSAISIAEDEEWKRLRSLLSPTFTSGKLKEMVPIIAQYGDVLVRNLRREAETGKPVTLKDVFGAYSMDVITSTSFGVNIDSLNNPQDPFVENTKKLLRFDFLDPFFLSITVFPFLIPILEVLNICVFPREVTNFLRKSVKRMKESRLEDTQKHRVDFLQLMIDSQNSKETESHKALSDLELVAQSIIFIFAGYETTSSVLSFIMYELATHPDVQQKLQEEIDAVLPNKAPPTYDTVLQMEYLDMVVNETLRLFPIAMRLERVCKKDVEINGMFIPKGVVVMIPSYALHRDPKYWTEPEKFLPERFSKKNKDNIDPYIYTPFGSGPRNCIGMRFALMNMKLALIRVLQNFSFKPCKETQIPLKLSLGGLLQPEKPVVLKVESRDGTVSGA

Cytochrome P450 2C9 = Cytochrome P450 2C9 (Homo sapiens, UniProt P11712); experiment: Inhibition of CYP2C9; format: ADME
Sequence of Cytochrome P450 2C9 (P11712 whole entry): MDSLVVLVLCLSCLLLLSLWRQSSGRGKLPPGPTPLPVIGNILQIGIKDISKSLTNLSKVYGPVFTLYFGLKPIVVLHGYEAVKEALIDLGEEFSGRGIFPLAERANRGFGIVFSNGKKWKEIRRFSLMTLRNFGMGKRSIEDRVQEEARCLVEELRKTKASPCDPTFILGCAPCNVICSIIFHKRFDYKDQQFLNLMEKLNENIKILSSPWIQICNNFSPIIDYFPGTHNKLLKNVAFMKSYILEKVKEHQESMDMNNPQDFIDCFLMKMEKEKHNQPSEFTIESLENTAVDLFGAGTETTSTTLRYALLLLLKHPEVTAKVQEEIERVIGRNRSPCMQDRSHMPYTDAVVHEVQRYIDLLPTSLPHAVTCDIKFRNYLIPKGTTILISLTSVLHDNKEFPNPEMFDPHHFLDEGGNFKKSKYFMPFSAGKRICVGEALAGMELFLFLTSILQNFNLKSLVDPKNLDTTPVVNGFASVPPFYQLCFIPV

Cytochrome P450 2C19 = Cytochrome P450 2C19 (Homo sapiens, UniProt P33261); experiment: Inhibition of CYP2C19; format: ADME
Sequence of Cytochrome P450 2C19 (P33261 whole entry): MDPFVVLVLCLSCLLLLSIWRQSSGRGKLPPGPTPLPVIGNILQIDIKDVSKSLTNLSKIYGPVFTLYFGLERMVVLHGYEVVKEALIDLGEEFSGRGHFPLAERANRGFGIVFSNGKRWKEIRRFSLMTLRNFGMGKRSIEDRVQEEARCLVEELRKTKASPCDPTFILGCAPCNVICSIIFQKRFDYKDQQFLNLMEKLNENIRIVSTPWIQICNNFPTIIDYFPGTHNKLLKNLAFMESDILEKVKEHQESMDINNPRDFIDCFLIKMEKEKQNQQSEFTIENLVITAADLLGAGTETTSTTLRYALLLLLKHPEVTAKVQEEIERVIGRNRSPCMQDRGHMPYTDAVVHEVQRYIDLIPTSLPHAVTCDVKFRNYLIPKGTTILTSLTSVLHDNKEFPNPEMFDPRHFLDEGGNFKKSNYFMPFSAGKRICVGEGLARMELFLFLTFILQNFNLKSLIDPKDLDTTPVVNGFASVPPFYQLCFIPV

`CC(C)C[C@H](NC(=O)CCN(C)C)c1cc(Cl)ccc1N1CCN(C(=O)[C@H](C)Cc2ccc(Cl)cc2)CC1` showed a Ki (Melanocortin receptor 3 [1]) of 710 nM, a Ki (Melanocortin receptor 5) of 600 nM and an IC50 (Melanocortin receptor 4 [2]) of 930 nM. For the same molecule, the Activity [3] was 20%, the half-life [4] was 3.5 h and the concentration at 1 h [5] was 800 ng/g. The Kp at 1 h [6] was 2.4, the Tmax [7] was 0.5 h and the Cmax [8] was 132 ng/mL. For the same molecule, the concentration at 4 h [9] was 177 ng/g, the Kp at 4 h [10] was 2.2 and the Vd [11] was 2.5 L/kg. The half-life [12] was 2.2 h, the Tmax [13] was 6 h and the Cmax [14] was 163 ng/mL. It also gave an AUC [15] of 1870 ng·h/mL, a bioavailability [16] of 18% and a concentration at 1 h [17] of 3 ng/g. It also gave a Kp at 4 h [18] of 0.3, a half-life [19] of 4.7 h and an AUC [20] of 2510 ng·h/mL. For the same molecule, the clearance [21] was 24.3 mL/min/kg, the Vd [22] was 8.5 L/kg and the Activity (Mus musculus [23]) was “Active”. The Cmax [24] was 108 ng/mL, the Tmax [25] was 2.7 h and the AUC [26] was 1070 ng·h/mL. For the same molecule, the bioavailability [27] was 13.1%, the Activity (Mus musculus [28]) was “Active” and the Activity (Mus musculus [29]) was 7%. The Activity (Mus musculus [30]) was 15%, the Ki (Melanocortin receptor 4 [31]) was 18 nM and the Ki (Melanocortin receptor 3 [32]) was 340 nM. For the same molecule, the Cmax [33] was 1520 ng/mL, the AUC [34] was 3070 ng·h/mL and the concentration at 8 h [35] was 100 ng/mL. For the same molecule, the Kp [36] was 2, the IC50 (Cytochrome P450 1A2) was > 10000 nM and the IC50 (Cytochrome P450 3A4) was > 10000 nM. The IC50 (Cytochrome P450 2C9) was > 10000 nM and the IC50 (Cytochrome P450 2C19) was > 10000 nM.
